Where “and” joins values, the source holds several entries; their conditions need not be identical. Identical values can stand only once. Calls of active or inactive are those of the source.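 How the source made its calls: active means over 50% block of current through the KCNK9 TASK-3 potassium channel at 10 µM compound; inactive means the rest.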

Sequence of Potassium channel subfamily K member 9 (Homo sapiens) (Q9NPC2 whole entry, looked up): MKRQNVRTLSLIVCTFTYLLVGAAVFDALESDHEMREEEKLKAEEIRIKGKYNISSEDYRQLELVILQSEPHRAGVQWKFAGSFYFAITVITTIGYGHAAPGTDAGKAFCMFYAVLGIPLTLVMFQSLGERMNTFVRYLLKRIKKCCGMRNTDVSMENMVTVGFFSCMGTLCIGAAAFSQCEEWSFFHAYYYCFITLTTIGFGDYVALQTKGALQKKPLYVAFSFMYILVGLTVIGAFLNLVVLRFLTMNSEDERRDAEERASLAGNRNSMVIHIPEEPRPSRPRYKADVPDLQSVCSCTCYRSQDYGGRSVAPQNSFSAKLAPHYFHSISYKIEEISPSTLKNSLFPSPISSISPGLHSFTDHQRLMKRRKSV

This experiment concerns the target Potassium channel subfamily K member 9 (Homo sapiens) (UniProt Q9NPC2). Nature of the experiment: blockers of KCNK9 channel currents – cell-based, automated electrophysiology, HEK293, SAR follow-up (AID 623898). To be noted: HEK293 KCNK9, QPatch automated patch clamp current. The essentials:
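Test system – HEK293 cells with tetracycline-inducible stable human KCNK9 expression · Times – 5 min per concentration step · Measure – per-cell IC50 from Hill fit with unit slope, fractional current block · Compound – cumulative compound concentration series on each cell · Detection – automated whole-cell voltage clamp, current at -30 mV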
As to `O=C(Nc1cccc(NC(=O)c2ccccc2C(F)(F)F)c1)c1ccccc1`, the IC50 was 850 nM.

For the compound `COc1ccc(-c2n[nH]c(=S)n2C(C)C2CC3CCC2C3)cc1` (centres undefined), the IC50 is 330 nM. The same measure, in the same setting: as for `COc1ccccc1C(=O)Nc1cccc(NC(=O)c2ccccc2C(C)C)c1`, the figure is 670 nM. With `CC(C1CC2CCC1C2)n1c(-c2cccc(Cl)c2)n[nH]c1=S` (centres undefined), the IC50 was 960 nM. `CC(C)n1c(-c2ccco2)n[nH]c1=S`: the outcome was inactive. Regarding `CCOc1ccccc1C(=O)Nc1cccc(NC(=O)C2CCCC2)c1`, the IC50 was 490 nM. The same measure, in the same setting: as for `CCOc1ccccc1NC(=O)c1cccc(NC(=O)c2ccccc2OC(F)(F)F)c1`, the figure is 1490 nM; as for `CC(C1CC2CCC1C2)n1c(-c2ccco2)n[nH]c1=S` (centres undefined), 250 nM and 230 nM. On the same count and under the same terms, as for `COc1ccc(CCSc2nnc(-c3ccco3)n2C(C)C2CC3CCC2C3)cc1OC` (centres undefined), the figure is 5480 nM. Still for that read-out and setting: the value for `COc1ccccc1C(=O)Nc1cccc(NC(=O)c2ccccc2OC)c1` was 710 nM. As to `O=C(Nc1cccc(NC(=O)C2CCCCC2)c1)c1ccccc1`, the IC50 is 8100 nM. Still for that read-out and setting: the value for `Cc1ccccc1C(=O)Nc1cccc(NC(=O)c2ccccc2)c1` was 270 nM; that for `Cc1ccccc1-c1n[nH]c(=S)n1C(C)C1CC2CCC1C2` (centres undefined) was 960 nM.

`C[C@H](C1CCCCC1)n1c(-c2ccco2)n[nH]c1=S`: the IC50 is 510 nM.

For `Cc1cccc(C(=O)Nc2cccc(NC(=O)c3ccccc3C)c2)c1`, the 50% inhibitory concentration (IC50) is 480 nM.

For `CCOc1ccccc1NC(=O)c1cccc(NC(=O)c2cccc(C(F)(F)F)c2)c1`, the IC50 is 2100 nM.

With `CC(CC1CC2CCC1C2)n1c(-c2ccco2)n[nH]c1=S` (centres undefined), the IC50 is 590 nM. Take `O=C(Nc1cccc(NC(=O)c2ccc(C(F)(F)F)cc2)c1)c1ccccc1`: the outcome was inactive.

`CCOc1ccccc1NC(=O)c1cccc(NC(=O)c2ccccc2)c1`: the IC50 is 2140 nM. Same read-out and setting: the value for `CCOc1ccccc1NC(=O)c1cccc(NC(=O)CC2CCCC2)c1` was 3900 nM.

`Cc1ccc(C(=O)Nc2cccc(NC(=O)c3ccccc3)c2)cc1`: the outcome was inactive.

As for `CC(C1CC2CCC1C2)n1c(-c2ccoc2)n[nH]c1=S` (centres undefined), the IC50 was 940 nM. Same read-out and setting: as for `O=C(Nc1cccc(NC(=O)c2ccccn2)c1)c1ccccc1`, the figure is 6100 nM; as for `CCOc1ccccc1C(=O)Nc1cccc(NC(=O)c2ccccc2C(F)(F)F)c1`, 250 nM; as for `CC(C1CC2CCC1C2)n1c(-c2ccccc2F)n[nH]c1=S` (centres undefined), 250 nM. The same measure, in the same setting: as for `CC(C1CC2CCC1C2)n1c(-c2ccsc2)n[nH]c1=S` (centres undefined), the figure is 620 nM; as for `Cc1cccc(C(=O)Nc2cccc(NC(=O)c3ccccc3OCC(C)C)c2)c1`, 2520 nM.

Take `CCOc1ccccc1NC(=O)c1cccc(NC(=O)c2cccc(C)c2)c1`: the IC50 is 2380 nM. Turning to `C[C@H](C1CCCCC1)n1c(-c2ccsc2)n[nH]c1=S`, the IC50 was 680 nM. `COc1ccccc1NC(=O)c1cccc(NC(=O)C2CCCC2)c1`: the IC50 is 3160 nM. Same read-out and setting: as for `C[C@@H](C1CCCCC1)n1c(-c2ccco2)n[nH]c1=S`, the figure is 6660 nM. The same measure, in the same setting: the value for `Cc1cccc(C(=O)Nc2cccc(NC(=O)c3ccccc3OC(F)(F)F)c2)c1` was 990 nM; that for `Cc1cccc(C(=O)Nc2cccc(NC(=O)c3ccco3)c2)c1` was 950 nM. Same read-out and setting: the value for `Cc1cccc(-c2n[nH]c(=S)n2C(C)C2CC3CCC2C3)c1` (centres undefined) was 760 nM. As for `C[C@@H]([C@@H]1CC2CC[C@H]1C2)n1c(-c2ccco2)n[nH]c1=S`, the IC50 was 410 nM. Turning to `COc1cccc(C(=O)Nc2cccc(NC(=O)c3ccccc3)c2)c1`, the IC50 was 420 nM.

`C[C@@H]([C@@H]1CC2CC[C@H]1C2)n1c(-c2ccsc2)n[nH]c1=S`: the IC50 is 410 nM and 680 nM. As to `S=c1[nH]nc(-c2ccco2)n1CC1CCCCC1`, the IC50 was 3780 nM. As for `C[C@H]([C@@H]1CC2CC[C@H]1C2)n1c(-c2ccsc2)n[nH]c1=S`, the result was inactive. Consider `COc1ccccc1NC(=O)c1cccc(NC(=O)c2ccccc2)c1`, for which the IC50 is 8480 nM. Regarding `CC(C1CC2CCC1C2)n1c(-c2ccccc2Cl)n[nH]c1=S` (centres undefined), the IC50 is 950 nM. On the same count and under the same terms, the value for `CCOc1ccccc1NC(=O)c1cccc(NC(=O)C2CCCCC2)c1` was 1110 nM.

As for `COc1ccccc1C(=O)Nc1cccc(NC(=O)c2cccc(C)c2)c1`, the IC50 is 1490 nM. The same measure, in the same setting: the value for `CCOc1ccccc1NC(=O)c1cccc(NC(=O)c2ccccc2C(F)(F)F)c1` was 520 nM; that for `CC(C1CC2CCC1C2)n1c(-c2cccc(N(C)C)c2)n[nH]c1=S` (centres undefined) was 1720 nM; that for `COc1ccccc1C(=O)Nc1cccc(NC(=O)c2ccccc2OC(F)(F)F)c1` was 600 nM. The same measure, in the same setting: the value for `CCOc1ccccc1C(=O)Nc1cccc(NC(=O)c2cccc(C)c2)c1` was 380 nM. In the case of `Cc1cccc(C(=O)Nc2cccc(NC(=O)c3cccc(C)c3)c2)c1`, the IC50 was 2240 nM.

`CC(C1CC2CCC1C2)n1c(-c2ccccc2)n[nH]c1=S` (centres undefined): the IC50 was 1240 nM. Regarding `CC(C1CC2CCC1C2)n1c(-c2ccco2)nn(CCc2ccncc2)c1=S` (centres undefined), the IC50 is 490 nM.

`CCOc1ccccc1NC(=O)c1cccc(NC(=O)CC2CCCCC2)c1`: the IC50 was 4730 nM. Take `CCOc1ccccc1C(=O)Nc1cccc(NC(=O)c2ccccc2OC)c1`: the IC50 was 180 nM. Still for that read-out and setting: the value for `COc1ccccc1-c1n[nH]c(=S)n1C(C)C1CC2CCC1C2` (centres undefined) was 1040 nM; that for `COc1cccc(-c2n[nH]c(=S)n2C(C)C2CC3CCC2C3)c1` (centres undefined) was 280 nM.

Usually IC50 stands for the concentration that gives 50% inhibition.
